# In ChEMBL document CHEMBL3758168, “Hybrid triazoles: Design and synthesis as potential dual inhibitor of growth and efflux inhibition in tuberculosis” (Eur J Med Chem, 2016):
# Columns and labels:
# [1] = system: Mycobacterium tuberculosis; experiment: Antibacterial activity against Mycobacterium tuberculosis H37Rv ATCC 27294T assessed as rifampin MIC at 8 ug/ml after 7 days by microdilution checkerboard assay; type: functional; conditions: 168 h
# Procedure, shortened: (§1)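 M. tuberculosis H37Rv grown in MB7H9 + 10% OADC at 37 °C to OD600 0.8; plates inoculated at 10^5 CFU/ml. Rifampicin two-fold serially diluted across columns, test compound two-fold diluted down rows (two-dimensional checkerboard). Sealed, 37 °C for seven days, then MTT added and incubated overnight. MIC read as no colour change. Triplicate.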
# [2] = system: Mycobacterium tuberculosis; experiment: Antibacterial activity against Mycobacterium tuberculosis H37Rv ATCC 27294T assessed as amikacin MIC at 16 ug/ml after 7 days by microdilution checkerboard assay; type: functional; conditions: 168 h
# Procedure, shortened: (§2)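 Two-dimensional checkerboard in H37Rv at 10^5 CFU/ml in MB7H9/OADC. Partner drug (amikacin, EtBr, isoniazid, ofloxacin or rifampin) two-fold serially diluted across columns 3-11. Test compound two-fold serially diluted down rows 2-6. Plates incubated 7 days at 37 °C, then MTT added overnight. […] Run in triplicate.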
# [3] = system: Mycobacterium tuberculosis; experiment: Antibacterial activity against Mycobacterium tuberculosis H37Rv ATCC 27294T assessed as ethidium bromide MIC at 1 ug/ml after 7 days by microdilution checkerboard assay; type: functional; conditions: 168 h; procedure, shortened: as §2
# [4] = system: Mycobacterium tuberculosis; experiment: Antibacterial activity against Mycobacterium tuberculosis H37Rv ATCC 27294T assessed as ofloxacin MIC at 2 ug/ml after 7 days by microdilution checkerboard assay; type: functional; conditions: 168 h; procedure, shortened: as §2
# [5] = system: Mycobacterium tuberculosis; experiment: Antibacterial activity against Mycobacterium tuberculosis H37Rv ATCC 27294T assessed as ethidium bromide MIC at 32 ug/ml after 7 days by microdilution checkerboard assay; type: functional; conditions: 168 h; procedure, shortened: as §2
# [6] = system: Mycobacterium tuberculosis; experiment: Antibacterial activity against Mycobacterium tuberculosis H37Rv ATCC 27294T assessed as rifampin MIC at 16 ug/ml after 7 days by microdilution checkerboard assay; type: functional; conditions: 168 h; procedure, shortened: as §1
# [7] = system: Mycobacterium tuberculosis; experiment: Antibacterial activity against Mycobacterium tuberculosis H37Rv ATCC 27294T assessed as ofloxacin MIC at 1 ug/ml after 7 days by microdilution checkerboard assay; type: functional; conditions: 168 h; procedure, shortened: as §2
# [8] = system: Mycobacterium tuberculosis; experiment: Antibacterial activity against Mycobacterium tuberculosis H37Rv ATCC 27294T assessed as rifampin MIC at 1 ug/ml after 7 days by microdilution checkerboard assay; type: functional; conditions: 168 h; procedure, shortened: as §1
# [9] = system: Mycobacterium tuberculosis; experiment: Antibacterial activity against Mycobacterium tuberculosis H37Rv ATCC 27294T assessed as ethidium bromide MIC at 16 ug/ml after 7 days by microdilution checkerboard assay; type: functional; conditions: 168 h; procedure, shortened: as §2
# [10] = system: Mycobacterium tuberculosis; experiment: Antibacterial activity against Mycobacterium tuberculosis H37Rv ATCC 27294T assessed as ethidium bromide MIC at 8 ug/ml after 7 days by microdilution checkerboard assay; type: functional; conditions: 168 h; procedure, shortened: as §2
# [11] = system: Mycobacterium tuberculosis; experiment: Antibacterial activity against Mycobacterium tuberculosis H37Rv ATCC 27294T assessed as isoniazid MIC at 8 ug/ml after 7 days by microdilution checkerboard assay; type: functional; conditions: 168 h; procedure, shortened: as §2
# [12] = system: Mycobacterium tuberculosis; experiment: Antibacterial activity against Mycobacterium tuberculosis H37Rv ATCC 27294T assessed as amikacin MIC at 1 ug/ml after 7 days by microdilution checkerboard assay; type: functional; conditions: 168 h; procedure, shortened: as §2
# [13] = system: Mycobacterium tuberculosis; experiment: Antibacterial activity against Mycobacterium tuberculosis H37Rv ATCC 27294T assessed as ethidium bromide MIC at 64 ug/ml after 7 days by microdilution checkerboard assay; type: functional; conditions: 168 h; procedure, shortened: as §2
# [14] = system: Mycobacterium tuberculosis; experiment: Antibacterial activity against Mycobacterium tuberculosis H37Rv ATCC 27294T assessed as ethidium bromide MIC at 4 ug/ml after 7 days by microdilution checkerboard assay; type: functional; conditions: 168 h; procedure, shortened: as §2
# [15] = system: Mycobacterium tuberculosis; experiment: Anti-tubercular activity against Mycobacterium tuberculosis H37Rv ATCC 27294T after 7 days by mircodilution method; type: functional; conditions: 168 h
# Procedure, shortened: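 H37Rv grown static in MB7H9 + 10% OADC at 37 °C to OD600 0.8, then diluted to about 10^5 cells/ml. Mixed 1:1 with two-fold serial dilutions in MB7H9/OADC and incubated 7 days at 37 °C. MTT added to final 2.5% and plates incubated overnight. MIC is the lowest concentration with no colour change. Run in triplicate.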
# [16] = Cytotoxicity against human MDM assessed as cell viability after 3 days by Alamar blue dye-based fluorocytometric analysis relative to control; conditions: 72 h
# [17] = system: Mycobacterium tuberculosis; experiment: Antibacterial activity against Mycobacterium tuberculosis H37Rv ATCC 27294T assessed as isoniazid MIC at 64 ug/ml after 7 days by microdilution checkerboard assay; type: functional; conditions: 168 h; procedure, shortened: as §2
# [18] = system: Mycobacterium tuberculosis; experiment: Antibacterial activity against Mycobacterium tuberculosis H37Rv ATCC 27294T assessed as rifampin MIC at 32 ug/ml after 7 days by microdilution checkerboard assay; type: functional; conditions: 168 h; procedure, shortened: as §1
# [19] = system: Mycobacterium tuberculosis; experiment: Antibacterial activity against Mycobacterium tuberculosis H37Rv ATCC 27294T assessed as amikacin MIC at 64 ug/ml after 7 days by microdilution checkerboard assay; type: functional; conditions: 168 h; procedure, shortened: as §2
# [20] = system: Mycobacterium tuberculosis; experiment: Antibacterial activity against Mycobacterium tuberculosis H37Rv ATCC 27294T assessed as isoniazid MIC at 2 ug/ml after 7 days by microdilution checkerboard assay; type: functional; conditions: 168 h; procedure, shortened: as §2
# [21] = system: Mycobacterium tuberculosis; experiment: Antibacterial activity against Mycobacterium tuberculosis H37Rv ATCC 27294T assessed as amikacin MIC at 8 ug/ml after 7 days by microdilution checkerboard assay; type: functional; conditions: 168 h; procedure, shortened: as §2
# [22] = system: Mycobacterium tuberculosis; experiment: Antibacterial activity against Mycobacterium tuberculosis H37Rv ATCC 27294T assessed as amikacin MIC at 2 ug/ml after 7 days by microdilution checkerboard assay; type: functional; conditions: 168 h; procedure, shortened: as §2
# [23] = system: Mycolicibacterium smegmatis; experiment: Anti-tubercular activity against Mycobacterium smegmatis MC2 155 ATCC 700084 after 3 days by microdilution method; type: functional; conditions: MC2 155 ATCC 700084, 72 h
# Procedure, shortened: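 M. smegmatis mc2155 grown in MB7H9 + 10% OADC at 37 °C with shaking to OD600 0.8. Inoculum set to 0.5 McFarland, diluted 1:100, and mixed 1:1 with two-fold serial dilutions in MB7H9. Plates incubated 3 days at 37 °C with growth and sterility controls. MIC taken as the lowest concentration with no visible growth.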
# [24] = system: Mycobacterium tuberculosis; experiment: Antibacterial activity against Mycobacterium tuberculosis H37Rv ATCC 27294T assessed as amikacin MIC at 32 ug/ml after 7 days by microdilution checkerboard assay; type: functional; conditions: 168 h; procedure, shortened: as §2
# [25] = system: Mycobacterium tuberculosis; experiment: Antibacterial activity against Mycobacterium tuberculosis H37Rv ATCC 27294T assessed as rifampin MIC at 2 ug/ml after 7 days by microdilution checkerboard assay; type: functional; conditions: 168 h; procedure, shortened: as §1
# [26] = system: Mycobacterium tuberculosis; experiment: Antibacterial activity against Mycobacterium tuberculosis H37Rv ATCC 27294T assessed as rifampin MIC at 64 ug/ml after 7 days by microdilution checkerboard assay; type: functional; conditions: 168 h; procedure, shortened: as §1
# [27] = system: Mycobacterium tuberculosis; experiment: Antibacterial activity against Mycobacterium tuberculosis H37Rv ATCC 27294T assessed as ofloxacin MIC at 4 ug/ml after 7 days by microdilution checkerboard assay; type: functional; conditions: 168 h; procedure, shortened: as §2
# [28] = system: Mycobacterium tuberculosis; experiment: Antibacterial activity against Mycobacterium tuberculosis H37Rv ATCC 27294T assessed as ofloxacin MIC at 32 ug/ml after 7 days by microdilution checkerboard assay; type: functional; conditions: 168 h; procedure, shortened: as §2
# [29] = system: Mycobacterium tuberculosis; experiment: Antibacterial activity against Mycobacterium tuberculosis H37Rv ATCC 27294T assessed as ofloxacin MIC at 64 ug/ml after 7 days by microdilution checkerboard assay; type: functional; conditions: 168 h; procedure, shortened: as §2
# [30] = system: Mycobacterium tuberculosis; experiment: Antibacterial activity against Mycobacterium tuberculosis H37Rv ATCC 27294T assessed as isoniazid MIC at 1 ug/ml after 7 days by microdilution checkerboard assay; type: functional; conditions: 168 h; procedure, shortened: as §2
# [31] = system: Mycobacterium tuberculosis; experiment: Antibacterial activity against Mycobacterium tuberculosis H37Rv ATCC 27294T assessed as isoniazid MIC at 16 ug/ml after 7 days by microdilution checkerboard assay; type: functional; conditions: 168 h; procedure, shortened: as §2
# [32] = system: Mycobacterium tuberculosis; experiment: Antibacterial activity against Mycobacterium tuberculosis H37Rv ATCC 27294T assessed as isoniazid MIC at 32 ug/ml after 7 days by microdilution checkerboard assay; type: functional; conditions: 168 h; procedure, shortened: as §2
# [33] = system: Mycobacterium tuberculosis; experiment: Antibacterial activity against Mycobacterium tuberculosis H37Rv ATCC 27294T assessed as amikacin MIC at 4 ug/ml after 7 days by microdilution checkerboard assay; type: functional; conditions: 168 h; procedure, shortened: as §2
# [34] = system: Mycobacterium tuberculosis; experiment: Antibacterial activity against Mycobacterium tuberculosis H37Rv ATCC 27294T assessed as ethidium bromide MIC at 2 ug/ml after 7 days by microdilution checkerboard assay; type: functional; conditions: 168 h; procedure, shortened: as §2
# [35] = system: Mycobacterium tuberculosis; experiment: Antibacterial activity against Mycobacterium tuberculosis H37Rv ATCC 27294T assessed as ofloxacin MIC at 16 ug/ml after 7 days by microdilution checkerboard assay; type: functional; conditions: 168 h; procedure, shortened: as §2
# [36] = system: Mycobacterium tuberculosis; experiment: Antibacterial activity against Mycobacterium tuberculosis H37Rv ATCC 27294T assessed as ofloxacin MIC at 8 ug/ml after 7 days by microdilution checkerboard assay; type: functional; conditions: 168 h; procedure, shortened: as §2
# [37] = system: Mycobacterium tuberculosis; experiment: Antibacterial activity against Mycobacterium tuberculosis H37Rv ATCC 27294T assessed as isoniazid MIC at 4 ug/ml after 7 days by microdilution checkerboard; type: functional; conditions: 168 h; procedure, shortened: as §2
# [38] = system: Mycobacterium tuberculosis; experiment: Antibacterial activity against Mycobacterium tuberculosis H37Rv ATCC 27294T assessed as rifampin MIC at 4 ug/ml after 7 days by microdilution checkerboard assay; type: functional; conditions: 168 h; procedure, shortened: as §1
# [39] = system: Mycobacterium tuberculosis; experiment: Antibacterial activity against Mycobacterium tuberculosis H37Rv ATCC 27294T assessed as ethidium bromide MIC at 128 ug/ml after 7 days by microdilution checkerboard assay; type: functional; conditions: 168 h; procedure, shortened: as §2
# [40] = system: Mycobacterium tuberculosis; experiment: Antibacterial activity against Mycobacterium tuberculosis H37Rv ATCC 27294T assessed as rifampin MIC at 256 ug/ml after 7 days by microdilution checkerboard assay; type: functional; conditions: 168 h; procedure, shortened: as §1
# [41] = system: Mycobacterium tuberculosis; experiment: Antibacterial activity against Mycobacterium tuberculosis H37Rv ATCC 27294T assessed as ethidium bromide MIC at 256 ug/ml after 7 days by microdilution checkerboard assay; type: functional; conditions: 168 h; procedure, shortened: as §2
# [42] = system: Mycobacterium tuberculosis; experiment: Antibacterial activity against Mycobacterium tuberculosis H37Rv ATCC 27294T assessed as isoniazid MIC at 256 ug/ml after 7 days by microdilution checkerboard assay; type: functional; conditions: 168 h; procedure, shortened: as §2
compound,measurement,setting,value
CCCSc1nnc(COc2ccccc2C2=NOC(c3ccc(Cl)cc3Cl)C2)n1NC(=O)c1ccccc1 (centres undefined),MIC,[1],0.25 µg/mL
same,MIC,[2],2 µg/mL
same,MIC,[3],12.5 µg/mL
same,MIC,[4],2 µg/mL
same,MIC,[5],12.5 µg/mL
same,MIC,[6],0.25 µg/mL
same,MIC,[7],2 µg/mL
same,MIC,[8],0.5 µg/mL
same,MIC,[9],12.5 µg/mL
same,MIC,[10],12.5 µg/mL
same,MIC,[11],0.1 µg/mL
same,MIC,[12],2 µg/mL
same,MIC,[13],6.25 µg/mL
same,MIC,[14],12.5 µg/mL
same,MIC,[15],32 µg/mL
same,IC50,[16],14.8 µg/mL
same,MIC,[17],0.05 µg/mL
same,MIC,[18],0.125 µg/mL
same,MIC,[19],1 µg/mL
same,MIC,[20],0.1 µg/mL
same,MIC,[21],2 µg/mL
same,MIC,[22],2 µg/mL
same,MIC,[23],2 µg/mL
same,MIC,[24],1 µg/mL
same,MIC,[25],0.25 µg/mL
same,MIC,[26],0.0312 µg/mL
same,MIC,[27],2 µg/mL
same,MIC,[28],1 µg/mL
same,MIC,[29],1 µg/mL
same,MIC,[30],0.1 µg/mL
same,MIC,[31],0.1 µg/mL
same,MIC,[32],0.1 µg/mL
same,MIC,[33],2 µg/mL
same,MIC,[34],12.5 µg/mL
same,MIC,[35],2 µg/mL
same,MIC,[36],2 µg/mL
same,MIC,[37],0.1 µg/mL
same,MIC,[38],0.25 µg/mL
COc1ccc(CCN(C)CCCC(C#N)(c2ccc(OC)c(OC)c2)C(C)C)cc1OC (centres undefined),MIC,[15],128 µg/mL
same,MIC,[23],776 µg/mL
same,MIC,[27],2 µg/mL
same,MIC,[39],3.12 µg/mL
same,MIC,[28],2 µg/mL
same,MIC,[40],0.125 µg/mL
same,MIC,[41],0.781 µg/mL
same,MIC,[33],2 µg/mL
same,MIC,[42],0.0125 µg/mL
same,MIC,[35],2 µg/mL
same,MIC,[36],2 µg/mL
